# Measurements: PubChem BioAssay AID623875 (Vanderbilt Specialized Chemistry Center, 2012)
# Where “and” joins values, the source holds several entries; their conditions need not be identical. Equal values may be shown once.
# Target: Metabotropic glutamate receptor 4 (Rattus norvegicus) (UniProt P31423)
# Assay: mGlu4 PAM potency and efficacy – thallium flux, HEK/GIRK cells, rat, SAR follow-up (AID 623875)
# Settings: HEK/GIRK rat mGlu4, thallium flux fluorescence
# How it was run: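 Test system: rat mGlu4 in HEK/GIRK/M4 cells. Detection: thallium flux through GIRK channels, FluoZin-2 AM fluorescence. Times: dye loading 1 h at room temperature, compound preincubation ~2.5 min before agonist. Compound dosing: 10-point concentration-response series, threefold dilution steps. Probe or stimulus: glutamate agonist added in thallium-containing buffer.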
# Metabotropic glutamate receptor 4 (Rattus norvegicus), sequence (P31423 whole entry, looked up): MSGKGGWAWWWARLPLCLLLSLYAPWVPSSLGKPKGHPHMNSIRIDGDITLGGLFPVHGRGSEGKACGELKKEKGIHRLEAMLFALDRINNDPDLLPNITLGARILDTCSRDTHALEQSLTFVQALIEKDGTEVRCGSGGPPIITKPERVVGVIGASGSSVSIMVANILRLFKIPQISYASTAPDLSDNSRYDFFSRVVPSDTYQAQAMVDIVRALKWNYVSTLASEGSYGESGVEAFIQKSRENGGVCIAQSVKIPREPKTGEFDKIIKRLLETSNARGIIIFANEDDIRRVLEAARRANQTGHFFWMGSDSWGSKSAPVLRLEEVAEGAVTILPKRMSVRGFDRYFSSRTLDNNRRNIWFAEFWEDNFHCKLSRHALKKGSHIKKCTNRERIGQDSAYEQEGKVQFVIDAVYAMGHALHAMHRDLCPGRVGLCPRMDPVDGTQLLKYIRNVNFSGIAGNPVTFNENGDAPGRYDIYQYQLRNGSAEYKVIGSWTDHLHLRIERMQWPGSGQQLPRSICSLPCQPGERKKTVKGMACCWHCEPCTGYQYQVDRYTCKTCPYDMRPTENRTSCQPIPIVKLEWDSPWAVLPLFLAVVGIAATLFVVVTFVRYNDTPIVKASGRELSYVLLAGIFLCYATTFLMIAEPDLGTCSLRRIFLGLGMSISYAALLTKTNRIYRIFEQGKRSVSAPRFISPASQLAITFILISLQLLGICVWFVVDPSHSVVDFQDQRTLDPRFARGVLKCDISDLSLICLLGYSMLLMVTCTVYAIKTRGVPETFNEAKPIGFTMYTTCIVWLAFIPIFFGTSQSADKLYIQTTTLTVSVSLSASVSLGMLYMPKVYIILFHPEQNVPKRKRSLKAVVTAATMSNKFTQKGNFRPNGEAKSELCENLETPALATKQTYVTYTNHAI
row,EC50,Structure (SMILES)
1,2580 nM,Clc1cccc(Nc2ncnc3cccnc23)c1
2,980 nM,O=C(Nc1ccc2cn[nH]c2c1)c1ccccn1
3,2120 nM,O=C(Nc1ccc2c(c1)C(=O)NC2=O)c1ccccn1
4,70 nM and 80 nM,Clc1cccc(Nc2noc3cccnc23)c1
5,6330 nM,COc1cc2nc(-c3ccccn3)[nH]c2cc1Cl
6,330 nM,O=C(Nc1cccc(Cl)c1)c1ccccn1
7,1190 nM,COc1cc(Nc2noc3cccnc23)ccc1Cl
8,530 nM,Fc1cccc(Nc2noc3cccnc23)c1
9,10300 nM,CC(C)N(C(=O)c1ccccn1)c1cccc(Cl)c1
10,1020 nM,Clc1ccc2nc(-c3ccccn3)[nH]c2c1
11,110 nM and 130 nM,FC(F)Oc1cccc(Nc2noc3cccnc23)c1
